Results as given in the RNAGym collection of RNA variant scans (doi:10.1038/s41586-018-0170-7).

B1: tRNA (parent)
chain: GUUCCGUUGGCGUAAUGGUAACGCGUCUCCCUCCUAAGGAGAAGACUGCGGGUUCGAGUCCCGUACGGAACG

Variants of: B1
Assay: yeast fitness, log relative to wild type (ln ratio); higher = fitter; tRNA-Arg(CCU), competitive growth, 37 C, 1 M NaCl
How it was run: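 In BY4742 missing the chromosomal gene, a combinatorial tRNA-Arg(CCU) variant library was maintained on a HIS3 centromeric plasmid. Selection ran ~6.5 generations (~26.5 h) in SC-HIS 1M NaCl at 37 °C, following 4 generations in SC-HIS at 30 °C, with three outputs per input and variant counts by 125 bp paired-end Illumina sequencing. Fitness is the natural log of a genotype's generations relative to the wild type's, with generations taken as inverse-variance-weighted, OD-scaled log2 output/input frequency.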

Variant | yeast fitness (ln)
U2G G6A C66A C71U | -0.139
U2G G6U C27U | -0.0917
U2G G6A C46U C66U A70U C71U | -0.0272
U2G G6U C27U C66U A70U C71U | -0.343
U2G G6U C27U A43C C46U C66A A70G | -0.21
U2G G6U C27U A43C C46U C66A A70U | -0.017
U2G G6U C46U C66U A70G C71U | -0.152
U2G G6U C66A | -0.0885
U2G G6U C66U | -0.0894
U2G G6U C46U C66U A70G | -0.137
U2G G6U C46U C66U A70U | -0.0168
U2G G6U A43C C46U C66U A69G A70U C71U | -0.4
U2G G6U A43C C66A A69G A70U | -0.185
U2G G6U A43C C66A A69G A70G | -0.256
U2G G6U C27U A69G C71U | -0.286
G6A A43C C46U C66U A69G A70G C71U | -0.24
U2G G6A C46U C71U | -0.149
U2G G6U C27U A43C C46U A69G A70U C71U | -0.418
G6A A43C C46U A69G A70G | -0.216
G6A A43C C46U A69G A70U | -0.124
U2G G6U C27U C46U C66U A70U | -0.106
U2G G6U C27U C46U C66U A70G | -0.176
U2G G6U C66U A69G C71U | -0.239
U2G G6U A43C C46U C66U A70U C71U | -0.22

Variant | yeast fitness (ln)
G6A A43C C46U C66U A69G A70U C71U | -0.233
U2G G6U C27U A43C A69G C71U | -0.439
U2G G6U C27U A43C C46U C71U | -0.197
U2G G6U C46U C66U A69G A70U C71U | -0.39
U2G G6U C66A A70U | 0.00254
U2G G6U C66A A70G | -0.0514
U2G G6A C46U C66U A70G | -0.0322
U2G G6A C46U C66U A70U | -0.000351
U2G G6U C46U A69G A70U C71U | -0.311
U2G G6U C46U C66A A70G C71U | -0.26
U2G G6U C27U C46U C66A A70U C71U | -0.143
G6A A43C A70U | -0.143
G6A A43C A70G | -0.223
U2G G6U C27U A43C C46U C66U A69G | -0.317
U2G G6U C27U C46U A69G | -0.255
U2G G6A C46U C66U A69G A70U C71U | -0.385
U2G G6A C66A A70U C71U | -0.123
U2G G6U C27U A43C C66U C71U | -0.381
U2G G6U A43C C46U C66U A69G A70G | -0.267
U2G G6U A43C C46U C66U A69G A70U | -0.286
U2G G6U C27U A43C C46U C66A A69G A70U C71U | -0.386
U2G G6U C27U C46U C66A A69G A70G C71U | -0.25
U2G G6U C27U A43C C46U A69G A70U | -0.147
U2G G6U C27U A43C C46U A69G A70G | -0.242

Variant | yeast fitness (ln)
U2G G6U C27U A43C A69G | -0.268
U2G G6U C27U C66U A70G | -0.207
U2G G6U C27U C66U A70U | -0.342
U2G G6U C27U C66U A69G A70G | -0.375
U2G G6U C27U C66U A69G A70U | -0.276
U2G G6U C27U C46U A69G A70U C71U | -0.387
U2G G6U A43C C46U C66U A70G | -0.185
U2G G6U A43C C46U C66U A70U | -0.263
U2G G6U C27U C46U A69G A70G C71U | -0.268
U2G G6U C27U A43C A69G A70G | -0.322
U2G G6U C27U A43C A69G A70U | -0.315
G6A A43C C46U C66A A70G C71U | -0.286
U2G G6U C27U A43C C71U | -0.304
U2G G6U A43C A69G C71U | -0.402
U2G G6U A43C C46U A70U | -0.337
U2G G6U A43C C46U A70G | -0.138
G6A A43C C46U A70U C71U | -0.151
U2G G6U A43C C46U C66A A69G C71U | -0.462
G6A A43C C46U C66A A69G A70U | -0.317
U2G G6U A43C | -0.129
U2G G6U C27U A70G | -0.211
U2G G6U C27U A70U | -0.397
U2G G6U C27U A43C C46U C66U A69G A70G C71U | -0.369
U2G G6U C27U A43C C66A C71U | -0.39

Variant | yeast fitness (ln)
U2G G6U C46U C66A A70U | 0.00118
U2G G6U C46U C66A A70G | -0.0357
G6A A43C C46U A70G C71U | -0.207
U2G G6U A43C C46U A69G A70U | -0.194
U2G G6U A43C C46U A69G A70G | -0.183
U2G G6U A43C C46U A69G A70G C71U | -0.223
U2G G6U C27U A43C C46U C66A A69G C71U | -0.352
U2G G6U A43C C46U A70G C71U | -0.229
U2G G6U C27U C46U C66A | -0.144
U2G G6U C27U C46U C66U | -0.147
U2G G6U C27U A43C C66A A70G C71U | -0.253
U2G G6U C46U C66U C71U | -0.2
U2G G6U C27U A43C C46U A70G C71U | -0.295
U2G G6U C27U A43C C46U C66A A69G A70U | -0.357
U2G G6U C27U A43C C46U C66A A69G A70G | -0.187
U2G G6U A43C C46U C66A | -0.205
U2G G6U A43C C46U C66U | -0.191
U2G G6U A69G | -0.176
U2G G6U C27U C46U A70U C71U | -0.171
U2G G6A C66U A69G A70G | -0.448
U2G G6A C66U A69G A70U | -0.00753
U2G G6U C27U A43C C66U | -0.298
U2G G6U C27U A43C C66A | -0.0341
U2G G6U C27U A43C C66U A70G C71U | -0.316

Variant | yeast fitness (ln)
U2G G6U C27U A43C A70G | -0.232
U2G G6U C27U A43C A70U | -0.207
U2G G6U A43C C66U A69G C71U | -0.408
U2G G6U C66U A69G A70U C71U | -0.421
U2G G6U C27U C46U C66A A69G C71U | -0.293
U2G G6U C66U A69G A70G C71U | -0.235
U2G G6U C27U A43C | -0.107
U2G G6A C66U A70U | 0.001
U2G G6A C66U A70G | -0.0683
U2G G6U A70G C71U | -0.173
U2G G6U C27U A43C A69G A70U C71U | -0.484
G6A A43C C46U A70U | -0.117
G6A A43C C46U A70G | -0.0876
G6A A43C C46U C66U A69G | -0.0394
U2G G6U C27U A43C C66U A70G | -0.356
U2G G6U C27U A43C C66U A70U | -0.219
U2G G6U C27U A43C C66A A69G A70G C71U | -0.371
U2G G6U A43C C46U A70U C71U | -0.168
G6A A43C C46U C66A A69G A70G C71U | -0.207
G6A A43C | -0.0714
U2G G6A C66U A69G A70G C71U | -0.161
U2G G6U C27U C46U C66U A69G A70U C71U | -0.336
U2G G6U C27U A43C C46U C66U C71U | -0.356
G6A A43C C46U | -0.143

Variant | yeast fitness (ln)
U2G G6U C71U | -0.173
G6A A43C A69G A70U C71U | -0.429
U2G G6U C66U C71U | -0.203
U2G G6U C27U A43C C46U | -0.127
U2G G6A C66U C71U | -0.134
U2G G6U A43C C66U A69G A70G | -0.323
U2G G6U A43C C66U A69G A70U | -0.379
U2G G6U A69G A70G | -0.171
U2G G6U A69G A70U | -0.151
U2G G6U C27U A43C C46U C66U A69G A70U C71U | -0.507
U2G G6U A43C C46U C66U C71U | -0.309
U2G G6U A70U C71U | -0.109
U2G G6U A69G A70G C71U | -0.235
U2G G6U A43C C46U C66A A69G A70G C71U | -0.228
U2G G6U C46U A69G A70G | -0.109
U2G G6U C46U A69G A70U | -0.402
U2G G6U A43C A69G A70U C71U | -0.433
U2G G6U C66A A70U C71U | -0.0189
U2G G6U C27U C66A A69G A70U C71U | -0.369
U2G G6U C27U C46U C66A C71U | -0.147
U2G G6U A43C C66U A70G | -0.338
U2G G6U A43C C66U A70U | -0.279
U2G G6U C27U C66A A70G C71U | -0.239
U2G G6U C66A A69G A70U C71U | -0.726

Variant | yeast fitness (ln)
U2G G6U A43C A70G | -0.173
U2G G6U A43C A70U | -0.151
U2G G6U C66U A70U C71U | -0.303
U2G G6U C27U A69G A70U C71U | -0.515
U2G G6U A43C C66U C71U | -0.405
U2G G6U C27U C66U A69G C71U | -0.427
U2G G6U C27U A43C C66A A69G A70G | -0.219
U2G G6U C27U A43C C66A A69G A70U | -0.315
U2G G6U C46U C66U A69G A70G C71U | -0.231
U2G G6A C66A A69G A70U C71U | -0.31
G6A A43C C46U C66A C71U | -0.229
U2G G6U C46U C66U A70U C71U | -0.643
U2G G6U A43C C66U A70G C71U | -0.397
U2G G6U A43C A70U C71U | -0.215
U2G G6A C66U A70U C71U | -0.0405
U2G G6U C46U C66U A69G C71U | -0.252
U2G G6U C46U C66A A69G A70G | -0.13
U2G G6U C46U C66A A69G A70U | 0.00778
U2G G6U C27U A43C C46U C66U A70U | -0.227
U2G G6U C27U A43C C46U C66U A70G | -0.311
U2G G6A C66A A70G C71U | -0.17
U2G G6U A43C A70G C71U | -0.282
U2G G6U C27U A43C C66U A69G A70G C71U | -0.51
